Measured values from ChEMBL document CHEMBL2412964, “Discovery of novel tetrahydro-pyrazolo [4,3-c] pyridines for the treatment of neuropathic pain: synthesis and neuropharmacology” (Eur J Med Chem, 2013).

Key:
Rattus norvegicus [1] = experiment: Antinociceptive activity in Wistar rat partial sciatic nerve ligation model assessed as reversal of mechanical allodynia at 100 mg/kg, ip after 120 mins (reference value: 2.9 +/- 0.3%); assay type: functional; settings: route intraperitoneal
Rattus norvegicus [2] = experiment: Antinociceptive activity in Wistar rat chronic constriction injury model assessed as reversal of mechanical allodynia at 100 mg/kg, ip after 60 mins (reference value: 4.9 +/- 1.0%); assay type: functional; settings: route intraperitoneal
Rattus norvegicus [3] = experiment: Antinociceptive activity in Wistar rat chronic constriction injury model assessed as reversal of cold allodynia at 100 mg/kg, ip after 120 mins (reference value: 5.4 +/- 1.9%); assay type: functional; settings: route intraperitoneal
Rattus norvegicus [4] = experiment: Antinociceptive activity in Wistar rat partial sciatic nerve ligation model assessed as reversal of tactile allodynia at 100 mg/kg, ip after 60 mins (reference value: 12.5 +/- 1.2%); assay type: functional; settings: route intraperitoneal
Rattus norvegicus [5] = experiment: Antinociceptive activity in Wistar rat partial sciatic nerve ligation model assessed as reversal of mechanical allodynia at 100 mg/kg, ip after 60 mins (reference value: 2.8 +/- 0.3%); assay type: functional; settings: route intraperitoneal
Rattus norvegicus [6] = experiment: Antinociceptive activity in Wistar rat partial sciatic nerve ligation model assessed as reversal of cold allodynia at 100 mg/kg, ip after 60 mins (reference value: 2.5 +/- 0.3%); assay type: functional; settings: route intraperitoneal
Mus musculus [7] = experiment: Antinociceptive activity in Swiss albino mouse assessed as inhibition of formalin-induced flinching at 100 mg/kg administered 30 mins prior to test measured for 10 to 30 mins relative to control; assay type: functional
Rattus norvegicus [8] = experiment: Antinociceptive activity in Wistar rat chronic constriction injury model assessed as reversal of spontaneous pain response at 100 mg/kg, ip after 120 mins (reference value: 4.5 +/- 0.2%); assay type: functional; settings: route intraperitoneal
Mus musculus [9] = species on record: Mus musculus; experiment: Neurotoxicity in Swiss albino mouse assessed as minimal motor impairment after 0.5 hrs by rotarod test; assay type: toxicity, organism-based; settings: in vivo
In short: (§1)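 Mice, either sex, 20-25 g, dosed at 30, 100 and 300 mg/kg. Minimal motor impairment was scored on the rotarod at 0.5 and 4.0 h. Value reported is the minimum dose showing the effect in half or more of three mice per group.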

Rattus norvegicus [10] = experiment: Antinociceptive activity in Wistar rat chronic constriction injury model assessed as reversal of spontaneous pain response at 100 mg/kg, ip after 60 mins (reference value: 4.6 +/- 0.6%); assay type: functional; settings: route intraperitoneal
Rattus norvegicus [11] = experiment: Antinociceptive activity in Wistar rat partial sciatic nerve ligation model assessed as reversal of spontaneous pain response at 100 mg/kg, ip after 30 mins (reference value: 3.2 +/- 0.3%); assay type: functional; settings: route intraperitoneal
Rattus norvegicus [12] = experiment: Antinociceptive activity in Wistar rat chronic constriction injury model assessed as reversal of mechanical allodynia at 100 mg/kg, ip after 30 mins (reference value: 4.7 +/- 2.1%); assay type: functional; settings: route intraperitoneal
Rattus norvegicus [13] = experiment: Antinociceptive activity in Wistar rat chronic constriction injury model assessed as reversal of cold allodynia at 100 mg/kg, ip after 60 mins (reference value: 6.3 +/- 1.9%); assay type: functional; settings: route intraperitoneal
Rattus norvegicus [14] = experiment: Antinociceptive activity in Wistar rat chronic constriction injury model assessed as reversal of mechanical allodynia at 100 mg/kg, ip after 120 mins (reference value: 5.3 +/- 0.5%); assay type: functional; settings: route intraperitoneal
Rattus norvegicus [15] = experiment: Antinociceptive activity in Wistar rat chronic constriction injury model assessed as reversal of tactile allodynia at 100 mg/kg, ip after 30 mins (reference value: 3.4 +/- 0.8%); assay type: functional; settings: route intraperitoneal
Mus musculus [16] = species on record: Mus musculus; experiment: Neurotoxicity in Swiss albino mouse assessed as minimal motor impairment after 4 hrs by rotarod test; assay type: toxicity, organism-based; settings: in vivo; in short: as §1
Rattus norvegicus [17] = experiment: Antinociceptive activity in Wistar rat partial sciatic nerve ligation model assessed as reversal of cold allodynia at 100 mg/kg, ip after 30 mins (reference value: 4.1 +/- 1.0%); assay type: functional; settings: route intraperitoneal
Rattus norvegicus [18] = experiment: Antinociceptive activity in Wistar rat chronic constriction injury model assessed as reversal of tactile allodynia at 100 mg/kg, ip after 120 mins (reference value: 4.1 +/- 2.1%); assay type: functional; settings: route intraperitoneal
Rattus norvegicus [19] = experiment: Antinociceptive activity in Wistar rat partial sciatic nerve ligation model assessed as reversal of tactile allodynia at 100 mg/kg, ip after 30 mins (reference value: 7.7 +/- 0.7%); assay type: functional; settings: route intraperitoneal
Rattus norvegicus [20] = experiment: Antinociceptive activity in Wistar rat chronic constriction injury model assessed as reversal of tactile allodynia at 100 mg/kg, ip after 60 mins (reference value: 1.3 +/- 0.3%); assay type: functional; settings: route intraperitoneal
Rattus norvegicus [21] = experiment: Antinociceptive activity in Wistar rat chronic constriction injury model assessed as reversal of spontaneous pain response at 100 mg/kg, ip after 30 mins (reference value: 8.9 +/- 4.6%); assay type: functional; settings: route intraperitoneal
Rattus norvegicus [22] = experiment: Antinociceptive activity in Wistar rat partial sciatic nerve ligation model assessed as reversal of mechanical allodynia at 100 mg/kg, ip after 30 mins (reference value: 2.9 +/- 0.3%); assay type: functional; settings: route intraperitoneal
Mus musculus [23] = experiment: Antinociceptive activity in Swiss albino mouse assessed as inhibition of formalin-induced flinching at 100 mg/kg administered 30 mins prior to test measured up to 5 mins relative to control; assay type: functional
Mus musculus [24] = experiment: Antinociceptive activity in Swiss albino mouse assessed as inhibition of acetic acid-induced writhing at 100 mg/kg administered 30 mins prior to acetic acid-challenge measured for 30 mins relative to control; assay type: functional
In short: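 Swiss albino mice (20–25 g, either sex); writhing induced by i.p. 0.1 mL of 2.0% v/v acetic acid given half an hour after test compound dosing.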

Rattus norvegicus [25] = experiment: Antinociceptive activity in Wistar rat partial sciatic nerve ligation model assessed as reversal of cold allodynia at 100 mg/kg, ip after 120 mins (reference value: 1.5 +/- 0.5%); assay type: functional; settings: route intraperitoneal
Rattus norvegicus [26] = experiment: Antinociceptive activity in Wistar rat partial sciatic nerve ligation model assessed as reversal of spontaneous pain response at 100 mg/kg, ip after 60 mins (reference value: 2.9 +/- 0.3%); assay type: functional; settings: route intraperitoneal
Rattus norvegicus [27] = experiment: Antinociceptive activity in Wistar rat partial sciatic nerve ligation model assessed as reversal of tactile allodynia at 100 mg/kg, ip after 120 mins relative to control; assay type: functional; settings: route intraperitoneal
Rattus norvegicus [28] = experiment: Antinociceptive activity in Wistar rat partial sciatic nerve ligation model assessed as reversal of spontaneous pain response at 100 mg/kg, ip after 120 mins (reference value: 1.2 +/- 0.1%); assay type: functional; settings: route intraperitoneal
Rattus norvegicus [29] = experiment: Antinociceptive activity in Wistar rat chronic constriction injury model assessed as reversal of cold allodynia at 100 mg/kg, ip after 30 mins (reference value: 0.6 +/- 2.7%); assay type: functional; settings: route intraperitoneal
Mus musculus [30] = experiment: Neurotoxicity in Swiss albino mouse assessed as minimal motor impairment at 300 mg/kg after 0.5 hrs by rotarod test; assay type: toxicity, organism-based; design: dose 300 mg/kg; settings: in vivo
In short: (§2)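 Swiss albino mice of either sex, 20-25 g, dosed at 30, 100 and 300 mg/kg, three per group. Minimal motor impairment scored by rotarod at 0.5 and 4.0 h after dosing. Reported value is the lowest dose giving impairment in half or more of the mice.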

Mus musculus [31] = experiment: Neurotoxicity in Swiss albino mouse assessed as minimal motor impairment at 300 mg/kg after 4 hrs by rotarod test; assay type: toxicity, organism-based; design: dose 300 mg/kg; settings: in vivo; in short: as §2

Compound	Activity (Rattus norvegicus [1]) [%]	Activity (Rattus norvegicus [2]) [%]	Activity (Rattus norvegicus [3]) [%]	Activity (Rattus norvegicus [4]) [%]	Activity (Rattus norvegicus [5]) [%]	Activity (Rattus norvegicus [6]) [%]	inhibition in vivo at 100 mg/kg (Mus musculus [7]) [%]	Activity (Rattus norvegicus [8]) [%]	Activity (Rattus norvegicus [10]) [%]	Activity (Rattus norvegicus [11]) [%]	Activity (Rattus norvegicus [12]) [%]	Activity (Rattus norvegicus [13]) [%]	Activity (Rattus norvegicus [14]) [%]	Activity (Rattus norvegicus [15]) [%]	Activity (Rattus norvegicus [17]) [%]	Activity (Rattus norvegicus [18]) [%]	Activity (Rattus norvegicus [19]) [%]	Activity (Rattus norvegicus [20]) [%]	Activity (Rattus norvegicus [21]) [%]	Activity (Rattus norvegicus [22]) [%]	further results
CCN1CCc2c(c(C)nn2C(=O)Nc2cc(C)ccc2C)C1	14.6	20.7	14.1	16	20.8	14.8	55.8	27.7	33.3	7.5	3.8	18.7	16.8	17.3	17.1	2.2	27.6	9.9	23.6	39.6	MLD (Mus musculus [9]): 300 mg/kg; MLD (Mus musculus [16]): 300 mg/kg; inhibition in vivo at 100 mg/kg (Mus musculus [23]): 2.6%; inhibition in vivo at 100 mg/kg (Mus musculus [24]): 62.2%; Activity (Rattus norvegicus [25]): 12%; Activity (Rattus norvegicus [26]): 11.1%; Activity (Rattus norvegicus [27]): 3.5%; Activity (Rattus norvegicus [28]): 4.8%; Activity (Rattus norvegicus [29]): 18.4%
CCN1CCc2c(c(C)nn2C(=O)Nc2ccc(C)cc2C)C1	18.7	57.5	41.8	41.9	50.5	14.3	16.3	64.4	67.5	40.7	70.8	37.3	65	17.2	60.4	66.1	53.3	56.6	72.9	63.3	MLD (Mus musculus [9]): 300 mg/kg; MLD (Mus musculus [16]): 300 mg/kg; inhibition in vivo at 100 mg/kg (Mus musculus [23]): 7%; inhibition in vivo at 100 mg/kg (Mus musculus [24]): 56.1%; Activity (Rattus norvegicus [25]): 38.7%; Activity (Rattus norvegicus [26]): 34.4%; Activity (Rattus norvegicus [27]): 30.2%; Activity (Rattus norvegicus [28]): 5.9%; Activity (Rattus norvegicus [29]): 54.4%
CCN1CCc2c(c(C)nn2C(=O)Nc2ccc(Br)cc2)C1	40	66.7	32.6	58.3	70	43.7	81.6	63.6	65.1	56.7	83.3	38.1	61.1	57.7	59.7	57.7	58.3	70.5	73.9	50	Activity (Mus musculus [30]): Non-toxic; Activity (Mus musculus [31]): Non-toxic; inhibition in vivo at 100 mg/kg (Mus musculus [23]): 1.7%; inhibition in vivo at 100 mg/kg (Mus musculus [24]): 59.7%; Activity (Rattus norvegicus [25]): 41.5%; Activity (Rattus norvegicus [26]): 60.8%; Activity (Rattus norvegicus [27]): 29.2%; Activity (Rattus norvegicus [28]): 41.3%; Activity (Rattus norvegicus [29]): 67.4%
CCN1CCc2c(c(C(C)(C)C)nn2C(=O)Nc2cccc(C(F)(F)F)c2)C1	45.8	12.2	9.3	13	59.5	19.1	55.1	75.2	65.6	87.3	3.6	35	12.1	6.7	52.7	9.9	24.7	13.7	89.5	52.8	Activity (Mus musculus [30]): Non-toxic; Activity (Mus musculus [31]): Non-toxic; inhibition in vivo at 100 mg/kg (Mus musculus [23]): 2.6%; inhibition in vivo at 100 mg/kg (Mus musculus [24]): 61.4%; Activity (Rattus norvegicus [25]): 15%; Activity (Rattus norvegicus [26]): 42.2%; Activity (Rattus norvegicus [27]): 13%; Activity (Rattus norvegicus [28]): 19.8%; Activity (Rattus norvegicus [29]): 55.6%
CCN1CCc2c(c(C(C)(C)C)nn2C(=O)Nc2cc(C)ccc2C)C1	14.3	18.2	40.5	16.7	7.1	12.7	15.7	12.4	19.8	4.9	18.2	10.1	9.1	4.5	12	44.7	36.4	9.7	21.1	14.3	Activity (Mus musculus [30]): Non-toxic; Activity (Mus musculus [31]): Non-toxic; inhibition in vivo at 100 mg/kg (Mus musculus [23]): 0%; inhibition in vivo at 100 mg/kg (Mus musculus [24]): 63.1%; Activity (Rattus norvegicus [25]): 9.5%; Activity (Rattus norvegicus [26]): 14.4%; Activity (Rattus norvegicus [27]): 4.5%; Activity (Rattus norvegicus [28]): 13.6%; Activity (Rattus norvegicus [29]): 17.9%
CCN1CCc2c(c(C)nn2C(=O)Nc2cccc(C(F)(F)F)c2)C1	10.6	20.5	7	11.1	11.1	15.7	23.1	12.5	15.2	20.7	13.4	13.7	21.8	4.41	30.2	11.8	69.7	11.8	13.3	15.6	Activity (Mus musculus [30]): Non-toxic; Activity (Mus musculus [31]): Non-toxic; inhibition in vivo at 100 mg/kg (Mus musculus [23]): 4.4%; inhibition in vivo at 100 mg/kg (Mus musculus [24]): 56.1%; Activity (Rattus norvegicus [25]): 20.9%; Activity (Rattus norvegicus [26]): 10.2%; Activity (Rattus norvegicus [27]): 11.1%; Activity (Rattus norvegicus [28]): 13.8%; Activity (Rattus norvegicus [29]): 12.1%
